RGS4 inh – inhibitors of human RGS4 | 0.45% of 310,000 active | B-score at 10 µM | P49798 | HEK293 M3R/RGS4 inducible, Fluo-4 calcium flux; active compounds read high; triggered by carbachol at its EC20;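 active means B-score, a plate-corrected calcium signal, over three deviations above library mean, with baseline fluorescence within five deviations of library mean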;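 further: RGS4 expression induced by doxycycline in cells with stable M3 receptor; B-score is computed from the integrated fluorescence ratio over baseline after carbachol; higher B-score means a larger calcium signal and so more RGS4 inhibition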
MrgX1 ag – human MrgX1 receptor agonism, primary screen. Q96LB2. MrgX1-HEK293 cells, Fluo-4 calcium fluorescence, agonist mode; active compounds read high. B-score at 10 µM. 0.44% of 310,000 active. AID 588627;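 active means calcium response B-score plate-corrected fluorescence ratio at least 3 library SD, with starting fluorescence B-score inside 5 SD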
Target sequence (Q96LB2 whole entry, looked up): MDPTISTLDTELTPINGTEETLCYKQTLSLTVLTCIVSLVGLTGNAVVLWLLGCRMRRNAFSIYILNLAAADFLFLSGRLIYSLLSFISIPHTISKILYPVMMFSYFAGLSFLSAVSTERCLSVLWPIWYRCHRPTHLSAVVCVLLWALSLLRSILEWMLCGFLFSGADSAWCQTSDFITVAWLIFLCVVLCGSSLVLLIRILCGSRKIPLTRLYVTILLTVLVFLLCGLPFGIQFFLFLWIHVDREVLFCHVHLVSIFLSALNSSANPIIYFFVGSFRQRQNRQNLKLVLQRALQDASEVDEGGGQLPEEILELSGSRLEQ
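Test system: HEK293 cells stably expressing human MrgX1 receptor; Input: fifteen thousand cells per well; Dosing: compound delivered in addition one of three; Schedule: overnight seeding, then 1 h dark dye loading; Technique: Fluo-4 NW calcium fluorescence; Measure: B-scored fluorescence response ratio; Controls: positive and negative controls per plate.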
RGS4 pot – RGS4 potentiation or activation | HEK293 M3R/inducible RGS4, carbachol calcium flux Fluo4; active compounds read low | B-score at 10 µM | 0.92% of 310,000 active;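 active means B-score of the integrated calcium signal more than 4 SD below the library mean, with starting fluorescence not abnormally high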;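 further: negative B-score means reduced calcium response which marks RGS4 activation or potentiation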
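Assay system: HEK293 FlpIn-TREx cells, stable M3R, doxycycline-inducible RGS4 / Probe or stimulus: carbachol, ECmax concentration / Times: overnight RGS4 induction, 30 min dye load 37 °C, 20 min compound RT / Signal: kinetic calcium fluorescence imaging with Fluo4-AM dye, 2 µM / Measure: Agonist-evoked peak-minus-minimum fluorescence over baseline, integrated ratio, B score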
MrgX1 antag – blocks BAM8-22 activation of human MrgX1 receptor. Q96LB2. MRGX1-HEK293 calcium flux, Fluo-4, BAM8-22 antagonism; active compounds read low. B-score at 10 µM. 1.3% of 310,000 active. AID 588676;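 active means calcium-response B-score plate-corrected more than 3 library SD below zero, starting fluorescence within 5 deviations, no agonist response on first addition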;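 further: peak minus trough fluorescence over baseline after final BAM8-22 challenge near maximal dose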
MrgX1 allo act – human MrgX1 positive allosteric modulation, primary screen. 0.63% of 310,000 active. B-score at 10 µM. Q96LB2. MrgX1-HEK293, Fluo-4 calcium flux, FDSS; active compounds read high;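 active means plate-corrected calcium response at least 3 library SD above typical, normal starting fluorescence, not activating the receptor alone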;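 further: compound read alongside a low EC10 to EC30 dose of BAM8-22 agonist; peak minus trough fluorescence over baseline measured at the second addition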
MrgX1 PAM conf – human MrgX1 positive allosteric modulation, re-confirmation | shares compounds with MrgX1 allo act | MrgX1-HEK293, Fluo-4 calcium fluorescence, FDSS | activation (ratio percentage), % at 10 µM | AID 602413 | 13% of 1,200 active;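 active means ratio at least 3 SD above the weak peptide control, stable starting fluorescence, no direct agonism earlier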;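 further: compound followed by low BAM8-22 agonist challenge near EC20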
HEK293 Ca flux – counter-screen for MrgX1 antagonists: effect in parental HEK293 cells; shares compounds with MrgX1 antag; Fluo-4 calcium fluorescence, FDSS; AID 624111; fluorescence ratio F(max-min)/F0 at 10 µM; 2% of 4,000 active;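 active means duplicate-averaged calcium fluorescence ratio at least three times the standard deviation of buffer wells, a nonspecific response in parental cells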
HEK293 Ca counter – activity in parental HEK293 cells without MrgX1 | shares compounds with MrgX1 antag | parental HEK293 calcium flux, Fluo-4 fluorescence ratio; active compounds read high | fluorescence ratio F(max-min)/F0 at 10 µM | 0.4% of 4,000 active | AID 624114;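 active means calcium fluorescence ratio, averaged over duplicates, at least 3 SD of the buffer-well ratio, meaning a nonspecific response in receptor-free cells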;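 further: untransfected parental HEK293 lacking MrgX1 used as counterscreen for MrgX1 allosteric activators; fluorescence change taken during the second addition on a kinetic imager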
HEK293 Ca cntr2 – activity in parental HEK293 cells lacking MrgX1 receptor; fluorescence ratio F(max-min)/F0 at 10 µM; Fluo-4 calcium fluorescence (FDSS); active compounds read high; AID 624115; shares compounds with MrgX1 antag; 8.7% of 4,000 active;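 active means calcium fluorescence ratio at least three times the spread of buffer wells, meaning a non-specific response in parental cells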
* = called active by the depositor; i = inactive; / = no result shown. Only some compounds are listed: those with a hit (about 3.5% of all), similar ones and a draw of the others.

SMILES	RGS4 inh	MrgX1 ag	RGS4 pot	MrgX1 antag	MrgX1 allo act	MrgX1 PAM conf	HEK293 Ca flux	HEK293 Ca counter	HEK293 Ca cntr2
CCCc1ccc(OCC(=O)Nc2cc(S(=O)(=O)CC)ccc2O)cc1	i	i	i	i	24*	i	i	i	i
CCOC1=C/C(=C/c2c(N)n3nc(S(=O)(=O)CC)sc3nc2=O)C=CC1=O	i	i	i	i	34*	i	0.64*	i	46*
CCCCCNc1nc(-c2ccccc2)nc(-n2ccnc2)n1	i	i	i	i	7.5*	i	i	i	i
CS(=O)(=O)c1ccc2nc(NC(=O)C3COc4ccccc4O3)sc2c1 (stereo unspecified)	i	i	i	i	6.6*	i	i	i	i
COc1ccc(-c2[nH]ncc2-c2ccc(Cl)cc2)c(O)c1	i	i	i	i	6.7*	27%*	i	i	i
CCc1ccc2c(c1)[C@H]1OCC[C@H]1[C@@H](c1cccs1)N2	i	i	i	i	9.5*	i	i	i	i
Cc1ccc(-c2csc(NC(=O)c3ccccc3Cl)c2C(=O)O)cc1	i	i	i	i	6.6*	i	i	i	i
Cc1ccc([N+](=O)[O-])cc1S(=O)(=O)Nc1ccc(-c2ccc(N3CCOCC3)nn2)cc1	i	i	i	i	29*	8.1%*	i	i	i
CC(=Nc1cccc(C)c1)c1sc2ccccc2c1O	i	i	i	i	8.1*	i	i	i	57*
Cc1nc(SCc2ccccc2)[nH]c(=O)c1CC(=O)OCC(C)C	i	i	i	i	i	/	/	/	/
CCN1C(=O)[C@H]2[C@@H](c3ccc(C)cc3)N3C(=O)N(c4cccc(Cl)c4)C(=O)[C@@]3(Cc3ccc(Cl)cc3)[C@H]2C1=O	/	i	/	i	i	/	/	/	/
Cc1ccccc1OCC(=O)Nc1ccccc1N1CCOCC1	i	i	i	i	6.8*	i	i	i	i
COc1cccc(C(C(=O)NC(C)(C)C)N(Cc2ccc(F)cc2)C(=O)CCC(=O)Nc2cc(C)on2)c1OC (stereo unspecified)	i	i	i	i	i	/	/	/	/
Cc1ccc(S(=O)(=O)N(CC(=O)N2CCCCCC2)c2ccccc2)cc1	i	i	i	i	i	/	/	/	/
COc1cccc(-c2ccc(NC(=O)C3CCCN(CCCn4nc(C)cc4C)C3)cc2)c1 (stereo unspecified)	i	i	i	i	i	/	/	/	/
COc1cccc(-n2c(SCC(N)=O)nnc2-c2c[nH]c3ccccc23)c1	i	i	i	i	6.9*	i	i	i	i
CC1Cc2ccccc2N1C(=S)NC(=O)c1cccc(Br)c1 (stereo unspecified)	i	i	i	i	10*	i	i	i	i
CCc1nc(N2CCN(S(C)(=O)=O)CC2)c2c3c(sc2n1)CCCC3	i	i	i	i	7.3*	i	i	i	i
N=c1c(-c2nc3ccccc3[nH]2)cc(C(=O)c2ccco2)nn1-c1ccccc1	i	i	i	i	i	/	/	/	/
Cc1sc(NC(=O)c2oc3ccccc3c2C)c(C#N)c1C	i	i	i	i	i	/	/	/	/
COCCN1CCN(Cc2nc(C3(c4ccc(C)cc4)CCCC3)no2)CC1	i	i	i	i	9*	i	i	i	i
CC(NC(=O)C1CCN(S(=O)(=O)c2cccc3cccnc23)CC1)c1ccccc1 (stereo unspecified)	i	i	i	i	6.5*	i	i	i	i
O=C(COc1ccc(Br)cc1Cl)c1ccc[nH]1	i	i	i	i	9.7*	i	i	i	i
COc1ccc(-c2csc(NC(=O)CCCc3nc4ccccc4c(=O)[nH]3)n2)cc1OC	i	i	-7.4*	i	11*	i	i	i	i

From PubChem
